Assay outcomes: PubChem BioAssay, several laboratories
HCV NS3 hel inh – inhibitors of Hepatitis C virus NS3 helicase. NS3 helicase DNA unwinding, Cy5 molecular beacon fluorescence. inhibition, % at 10.9 µM. AID 1800. actives 0.56% (n = 290,000);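 active = inhibition above the mean of all tested compounds plus 3 SD, set per campaign, cut at about 35% in these data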;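 note: 0% = DMSO wells and 100% = thioflavine S control wells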
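Control set: DMSO versus 110 µM thioflavine S; Material: NS3 helicase fragment of HCV; Measured by: Cy5 fluorescence at 0 and 60 min, beacon hairpin quenching; Read-out basis: percent inhibition from t60/t0 fluorescence ratio; Times: reaction time 60 min, 25 °C; Repeats: single replicate; Compound dosing: single dose, 10.9 µM nominal final, DMSO 0.8% final.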
eIF4H FP inh – inhibitors of RNA binding by human eIF4H; inhibition, % at 35 µM; eIF4H fluorescence polarization binding assay; actives 0.94% (n = 290,000);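 note: calls also rest on retests at 20 µM and on dose response follow-up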
MLLE-PAM2 inh – inhibitors of microRNA-mediated deadenylation, human PABP1 MLLE binding | GST-MLLE / FITC-PAM2 fluorescence polarization | AID 588489 | inhibition, % at 20 µM | P11940 | actives 0.36% (n = 360,000); in the data active = inhibition above about 35%, passing the limit was not always enough;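 note: plate controls were DMSO wells with GST-MLLE for no effect and wells lacking GST-MLLE protein for full effect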
PABP FP inh – PABP-poly(A) binding inhibition | inhibition, % at 35 µM | PABP-poly(A) RNA binding, fluorescence polarization | actives 1% (n = 290,000);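 note: calls also rest on retests at 20 µM and on dose response follow-up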
EBNA-1 inh – blocks EBNA-1 binding to DNA. EBNA-1 DNA binding, fluorescence polarization. inhibition, % at 14.8 µM. actives 0.34% (n = 300,000); in the data active = inhibition above about 28%
ZTA counter – counter-screen for EBNA-1 inhibitors: inhibitors of Epstein-Barr virus ZTA; P03206; ZTA-DNA binding, fluorescence polarization; inhibition, % at 11 µM; actives 0.15% (n = 320,000); AID 2234; in the data active = inhibition above about 33%
Target sequence (P03206 whole entry, looked up): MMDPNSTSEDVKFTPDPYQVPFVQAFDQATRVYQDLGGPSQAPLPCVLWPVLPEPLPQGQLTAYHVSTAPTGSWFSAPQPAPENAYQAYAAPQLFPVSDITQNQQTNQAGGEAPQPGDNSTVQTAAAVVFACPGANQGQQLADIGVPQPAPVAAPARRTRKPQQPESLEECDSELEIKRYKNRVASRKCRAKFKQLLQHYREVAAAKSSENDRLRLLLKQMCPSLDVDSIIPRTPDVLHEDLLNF
NS3 helicase cf – HCV NS3 helicase inhibition, confirmation assay; actives 31% (n = 1,600); shares compounds with HCV NS3 hel inh; AID 1943; inhibition, % at 10.9 µM; NS3 helicase DNA unwinding, Cy5 molecular beacon fluorescence;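 active = inhibition above the mean of all tested compounds plus 3 SD, cutoff set per campaign, cut at about 36% in these data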
FID counter trip – counter-screen for HCV NS3 helicase inhibitors: DNA intercalator displacement; inhibition, % at 7.9 µM; shares compounds with HCV NS3 hel inh; actives 4% (n = 1,600); AID 1945; DNA fluorescent intercalator displacement, fluorescence; in the data active = inhibition above about 37%;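 note: 0% = vehicle and 100% = reference compound; higher means more displacement of ethidium bromide from the DNA hairpin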
An asterisk follows results filed as active. A selection: hits, their analogues and other compounds. The true share with any hit is near 2.1%. Unless noted, the rule behind the calls is not given here.

O=C(Nc1ccccc1O)c1cc2cc(Br)ccc2oc1=O was read as HCV NS3 hel inh 43*, eIF4H FP inh -11, MLLE-PAM2 inh -13, PABP FP inh -1, EBNA-1 inh -2, ZTA counter 6, NS3 helicase cf -6 and FID counter trip 4.
Screening Cn1nc(C(=O)N2CCN(S(=O)(=O)c3ccc(Cl)cc3)CC2)c2ccccc2c1=O returned MLLE-PAM2 inh 2.
CN1CCN(C(c2ccc(Br)cc2)c2cc(Cl)c3cccnc3c2O)CC1 (configuration not stated) was read as HCV NS3 hel inh 40*, eIF4H FP inh 14, MLLE-PAM2 inh 19, PABP FP inh -1, EBNA-1 inh -12, ZTA counter -6, NS3 helicase cf 19 and FID counter trip 74*.
For CCOC(=O)C1=NN(C(=O)c2ccccc2)C(O)(c2ccc(C)cc2)C1 (configuration not stated) the results were HCV NS3 hel inh 44*, eIF4H FP inh 17, MLLE-PAM2 inh 0, PABP FP inh -11, EBNA-1 inh 5, ZTA counter 0, NS3 helicase cf -9 and FID counter trip -8.
For O=C(Nc1ccccc1)c1ccc2nc(-c3ccco3)c(-c3ccco3)nc2c1 the results were HCV NS3 hel inh 46*, eIF4H FP inh 100*, MLLE-PAM2 inh 3, PABP FP inh 71*, EBNA-1 inh 0, ZTA counter -27, NS3 helicase cf 78* and FID counter trip 53*.
For O=C(Nc1ccccc1SC(=O)c1ccccc1)c1ccccc1 the results were MLLE-PAM2 inh 22.
CCCNC(=S)NC1CCCC1 was read as HCV NS3 hel inh -1, eIF4H FP inh -12, MLLE-PAM2 inh -20, PABP FP inh -7, EBNA-1 inh -3 and ZTA counter -6.
Screening Cc1cc(-c2csc(NC(=O)c3ccc(=O)[nH]c3)n2)c(C)n1Cc1ccccc1 returned HCV NS3 hel inh 74*, eIF4H FP inh inconclusive, MLLE-PAM2 inh -53, PABP FP inh 32, EBNA-1 inh -4, ZTA counter 7, NS3 helicase cf 21 and FID counter trip 4.
`Cc1cccc(NC(=S)NC(=O)Cc2ccccc2)c1C` gave HCV NS3 hel inh 17, eIF4H FP inh 3, MLLE-PAM2 inh 21 and PABP FP inh 8.
`O=C1CC(Nc2ccc(N3CCOCC3)cc2)C(=O)N1c1cccc(C(F)(F)F)c1` (configuration not stated) gave HCV NS3 hel inh 48*, eIF4H FP inh -9, MLLE-PAM2 inh 22, PABP FP inh 4, EBNA-1 inh 7, ZTA counter 5, NS3 helicase cf -8 and FID counter trip -1.
For Cn1c(-c2ccc3ccccc3n2)nc2cnccc21 the results were HCV NS3 hel inh -2, eIF4H FP inh 10, MLLE-PAM2 inh 7, PABP FP inh 6, EBNA-1 inh 7 and ZTA counter -25.
For CCOC(=O)C1=C(O)/C(=C/c2ccc(OCC(=O)O)c(OC)c2)SC1=Nc1ccc(OC)cc1 the results were HCV NS3 hel inh 36*, eIF4H FP inh 2, MLLE-PAM2 inh 10, PABP FP inh 0, EBNA-1 inh -1, ZTA counter -9, NS3 helicase cf 42* and FID counter trip -16.
`CC(NC(=O)c1ccccc1Br)C1CC2CCC1C2` (configuration not stated) gave MLLE-PAM2 inh 18, EBNA-1 inh 11 and ZTA counter -20.
CCC(=O)Nc1ccc2nc3c(=O)[nH]c(=S)[nH]c3nc2c1 was read as HCV NS3 hel inh 39*, eIF4H FP inh 112*, MLLE-PAM2 inh 38, PABP FP inh 98*, EBNA-1 inh 10, ZTA counter 4, NS3 helicase cf -21 and FID counter trip 5.
`Cc1cc(NS(=O)(=O)c2ccc(NC(=O)N[C@H](C(=O)O)C(C)C)cc2)no1` gave HCV NS3 hel inh 12, eIF4H FP inh -6, MLLE-PAM2 inh -9, PABP FP inh -10, EBNA-1 inh 1 and ZTA counter 3.
Screening CC(/C=C1\SC(=S)N(C(C(=O)O)C(C)C)C1=O)=C\c1ccccc1 (configuration not stated) returned HCV NS3 hel inh 36*, eIF4H FP inh 7, MLLE-PAM2 inh 30, PABP FP inh 5, EBNA-1 inh -6, ZTA counter 18, NS3 helicase cf 68* and FID counter trip 27.
For Cn1c(O)c(C2=c3ccccc3=NC2=O)[nH]c1=S the results were HCV NS3 hel inh 4, eIF4H FP inh 10, MLLE-PAM2 inh -2, PABP FP inh 1, EBNA-1 inh -5 and ZTA counter 1.
Cc1ccccc1-n1c(C)cc(/C=C2/C(=N)N3C(c4ccccc4)=CSC3=NC2=O)c1C was read as HCV NS3 hel inh 40*, eIF4H FP inh 86, MLLE-PAM2 inh -32, PABP FP inh 19*, EBNA-1 inh -4, ZTA counter 17, NS3 helicase cf 8 and FID counter trip -11.
`N=c1c(S(=O)(=O)c2ccc(Cl)cc2)cc2c(=O)n3ccccc3nc2n1Cc1ccco1` gave HCV NS3 hel inh 45*, eIF4H FP inh 73*, MLLE-PAM2 inh -39, PABP FP inh 65*, EBNA-1 inh -5, ZTA counter -9, NS3 helicase cf 70* and FID counter trip 48*.
For Cc1ccc(CC2CC(=O)N(c3ccc(C)cc3)C2=O)cc1 (configuration not stated) the results were HCV NS3 hel inh 0, eIF4H FP inh 12, MLLE-PAM2 inh 1, PABP FP inh 2, EBNA-1 inh 4 and ZTA counter 7.
O=C(COC(=O)c1nc(Cl)ccc1Cl)Nc1ncc(Cl)cc1Cl was read as MLLE-PAM2 inh -2, EBNA-1 inh -4 and ZTA counter -30.
Screening Cc1ccc(CNC(=O)CCCn2c(=O)c3ccccc3n(CC(=O)NCc3ccco3)c2=O)cc1 returned HCV NS3 hel inh 0, eIF4H FP inh -5, MLLE-PAM2 inh 5, PABP FP inh -4, EBNA-1 inh 1 and ZTA counter -4.
`Cc1ccc([N+](=O)[O-])cc1NC(=O)C1CCCC1` gave HCV NS3 hel inh 2, eIF4H FP inh -7, MLLE-PAM2 inh 7, PABP FP inh -10, EBNA-1 inh 6 and ZTA counter 11.
